The text below walks through data of ChEMBL document CHEMBL1127484, “5-Aryl-3-(alkylthio)-4H-1,2,4-triazoles as selective antagonists of strychnine-induced convulsions and potential antispastic agents” (J Med Chem, 1994).

The source made the active and inactive calls. Bounds are passed on as bounds.

The subject of series [1] is Mus musculus. Briefly: Effective dose required for antagonist activity against strychnine induced seizures in mice when administered intraperitoneally; Range is 32-50. It counts as functional. As to conditions: ip. In short, it runs like this: (§1)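 CD-1 male mice (18–26 g), groups of 5 or 10, housed individually, dosed ip in distilled H2O or H2O/Tween 80. Convulsant given 30 min later. Strychnine sulfate 2.7 mg/kg ip: protection = no tonic extension >15 min. MES 50 mA, 0.2 s, corneal: no tonic hind-limb extension. PTZ 60 mg/kg iv: no clonic seizures for 2 min. MPA 100 mg/kg iv: no seizures for 5 min. ED50 by quantal analysis from ≥4 doses, ≥10 mice each.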

For series [2], the system named is Mus musculus. Put plainly: Effective dose required for antagonist activity against maximal electroshock induced seizures in mice when administered intraperitoneally. It is filed as functional. Conditions: ip. In short, it runs like this:
as §1
For orientation: Protection in the maximal electroshock model is a classic sign of anticonvulsant action.

The subject of series [3] is Mus musculus. Put plainly: Effective dose required for antagonist activity against 3-mercaptopropionic-acid induced seizures in mice when administered intraperitoneally. It is filed as functional. Conditions: ip. In short, it runs like this:
as §1

The nature of series [4]: Dose encompassing the 50% lethal effect was recorded when administered intraperitoneally in mice. It counts as ADME, organism-based. Conditions: mouse, in vivo, ip. In short, it runs like this:
(§2)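 Deaths were recorded over the 7 days after dosing. The estimated LD50 was taken as the dose range spanning 50% lethality.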

The test system of series [5] is Mus musculus. Briefly: Effective dose required for antagonist activity against pentylenetetrazole-induced seizures in mice when administered intraperitoneally. Conditions: ip. It counts as functional. The essentials:
as §1

Series [6] addresses T1, GABA-A receptor; anion channel (Rattus norvegicus) (UniProt O09028+P15431+P18506+P18508+P19969+P20236+P23574+P23576+P28471+P28473+P30191+P62813+P63079+P63138+Q91ZM7+Q9ES14). Put plainly: In vitro displacement of [3H]flunitrazepam at GABA-A benzodiazepine site in rat cortical membranes at 100 uM (Inactive). It counts as cell membranes. Conditions: Membrane. For orientation: Displacement assays read how much labelled ligand stays bound in the presence of the test substance.

For series [7], the system named is Rattus norvegicus. Put plainly: Effect of compound on reflux function in spinal transected rats at 40 mg/Kg. It counts as functional. In short, it runs like this:
(§3)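 Spinal-transected rats, 5-10 weeks post-transection. Hind-limb activity recorded by transducer. Output integrated over the first 3 s after leg pull (stretch-evoked reflex function) and over the next 57 s (spontaneous hyperreflexia). Sessions were run before and after ip dosing. Test agent given as suspension in distilled H2O/1% Tween 80, or as solution in distilled H2O. Data expressed as % of control; paired t test or least-squared-means comparisons.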

Series [8] has as its system Rattus norvegicus. Briefly: Effect of compound on […] function in spinal transected rats at 10 mg/Kg. It is filed as functional. The essentials:
as §3

Series [9] has as its target T1, GABA-A receptor; anion channel (Rattus norvegicus). Put plainly: In vitro displacement of [35S]TBPS at GABA-A picrotoxin convulsant site in rat cortical membranes at 100 uM (Inactive). It is filed as cell membranes. Conditions: Membrane.
Series [10] deals with Rattus norvegicus. Briefly: Effect of compound on hyperreflexia in spinal transected rats at 40 mg/Kg. It is filed as functional. The essentials: as §3
The test system of series [11] is Rattus norvegicus. Briefly: Effect of compound on hyperreflexia in spinal transected rats at 20 mg/Kg. It is filed as functional. In short, it runs like this: as §3
The test system of series [12] is Rattus norvegicus. Briefly: Effect of compound on reflux function in spinal transected rats at 5 mg/Kg. It is filed as functional. In short, it runs like this:
as §3

Series [13] has as its target Gamma-aminobutyric acid receptor subunit gamma-1 (Rattus norvegicus) (UniProt P23574). Put plainly: Enhancement of 1 uM muscimol-stimulated 36Cl- uptake into rat cerebellar membrane. It is filed as functional. As to conditions: Cerebellum. In short, it runs like this: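 Rat cerebellar membrane vesicles (adult male Sprague-Dawley) in HEPES/Tris buffer, pH 7.5. Preincubated on ice for 15 min with vehicle (0.2% DMSO) or 10 μM compound, then 5 min at 34 °C. 36Cl uptake run for 3 s with 1 μM muscimol and stopped by ice-cold 100 μM picrotoxin buffer plus filtration. Muscimol-stimulated uptake = uptake minus uptake without muscimol, in nmol/mg protein/3 s. Mean ± SEM, n = 3; Student's t test.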

The target in series [14] is GABA B receptor (Rattus norvegicus) (UniProt Q9Z0U4+O88871). Put plainly: In vitro displacement of [3H]baclofen at GABA-B receptor in rat cortical membranes at 100 uM (Inactive). It counts as cell membranes. As to conditions: Membrane.
Series [15] relates to Rattus norvegicus. Put plainly: Effect of compound on reflux function in spinal transected rats at 20 mg/Kg. It counts as functional. The essentials: as §3
Series [16] relates to Rattus norvegicus. Put plainly: Effect of compound on hyperreflexia in spinal transected rats at 10 mg/Kg. It counts as functional. In short, it runs like this:
as §3

In series [17] the target is T1, GABA-A receptor; anion channel (Rattus norvegicus). Briefly: In vitro displacement of [3H]muscimol from GABA-A receptor in rat cortical membranes at 100 uM (Inactive). It is filed as cell membranes. Conditions: Membrane.
Series [18] has as its system Mus musculus. Briefly: Effective dose required for antagonist activity against strychnine induced seizures in mice when administered intraperitoneally. As to conditions: ip. It counts as functional. In short, it runs like this:
as §1

Series [19] has as its system Mus musculus. Put plainly: Effective dose required for antagonist activity against pentylenetetrazole-induced seizures in mice when administered intraperitoneally; Range is 50-100. It counts as functional. As to conditions: ip. The essentials: as §1
A short description of series [20]: Dose encompassing the 50% lethal effect was recorded when administered intraperitoneally in mice; Range is 400-800. It is filed as ADME, organism-based. As to conditions: mouse, in vivo, ip. The essentials: as §2
In series [21] the test system is Mus musculus. Put plainly: Effective dose required for antagonist activity against maximal electroshock induced seizures in mice when administered intraperitoneally; Range is 50-100. As to conditions: ip. It is filed as functional. The essentials:
as §1

For series [22], the system named is Mus musculus. Put plainly: Effective dose required for antagonist activity against 3-mercaptopropionic-acid-induced seizures in mice when administered intraperitoneally; Range is 50-100. It is filed as functional. Conditions: ip. The essentials: as §1
Series [23] deals with Mus musculus. Put plainly: Effective dose required for antagonist activity against pentylenetetrazole-induced seizures in mice when administered intraperitoneally; Range is 25-50. It is filed as functional. Conditions: ip. In short, it runs like this:
as §1

Series [24] relates to Mus musculus. Briefly: Effective dose required for antagonist activity against pentylenetetrazole-induced seizures in mice when administered intraperitoneally; Range 100-200. It counts as functional. As to conditions: ip. In short, it runs like this: as §1
The test system of series [25] is Mus musculus. Briefly: Effective dose required for antagonist activity against 3-mercaptopropionic-acid-induced seizures in mice when administered intraperitoneally; Range 100-200. It is filed as functional. Conditions: ip. The essentials: as §1

Sequence of Gamma-aminobutyric acid receptor subunit gamma-1 (Rattus norvegicus) (P23574 whole entry): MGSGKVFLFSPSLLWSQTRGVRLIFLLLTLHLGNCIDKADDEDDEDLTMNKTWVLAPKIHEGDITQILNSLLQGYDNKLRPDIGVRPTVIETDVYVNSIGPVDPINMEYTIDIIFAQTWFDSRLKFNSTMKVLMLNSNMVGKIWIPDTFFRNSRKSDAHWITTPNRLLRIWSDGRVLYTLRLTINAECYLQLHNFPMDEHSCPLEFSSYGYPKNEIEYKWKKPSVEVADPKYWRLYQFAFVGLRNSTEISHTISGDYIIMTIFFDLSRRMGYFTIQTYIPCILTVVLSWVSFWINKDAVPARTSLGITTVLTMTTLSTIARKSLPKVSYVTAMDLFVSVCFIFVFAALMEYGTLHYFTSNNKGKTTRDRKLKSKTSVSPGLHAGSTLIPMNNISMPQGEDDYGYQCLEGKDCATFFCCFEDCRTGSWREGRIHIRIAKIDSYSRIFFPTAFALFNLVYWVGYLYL

As a reminder, the ED50 is the dose that gives a 50% effect, or the effect in half of the subjects. Read a high ED50 as weaker potency. The term LD50 denotes the dose expected to kill half of the subjects tested. As to `Cn1c(-c2cccs2)nnc1[S+](C)[O-]` (stereo unspecified), the ED50 was 50 mg/kg with Mus musculus [1], over 200 mg/kg in the series with Mus musculus [2], over 200 mg/kg in the series on Mus musculus [3] and over 200 mg/kg with Mus musculus [5]. The LD50 in [4] was over 800 mg/kg.

As to `Cn1c(-c2ccccc2)nnc1S(C)(=O)=O`, the Displacement entry in series [6], in series [9], in series [14] and in [17] was “inactive” each time. The Control was 87% in the series on Rattus norvegicus [7]; 116% in the series on Rattus norvegicus [8]; 43% in the series with Rattus norvegicus [10]; 78% with Rattus norvegicus [11]; 101% with Rattus norvegicus [12]; 114% in the series with Rattus norvegicus [15]. In the series on Rattus norvegicus [16], this compound gave a Control of 46%. Further, the ED50 in the series with Mus musculus [2] was over 200 mg/kg; in the series with Mus musculus [3] it was over 200 mg/kg; in the series with Mus musculus [5] it was 55 mg/kg. Also, the Uptake (nM 3s-1 (mg of protein)-1) in [13] is 3.82. Besides, in series [4], the LD50 is over 800 mg/kg.

For `Cn1nc(-c2ccccc2)nc1[S+](C)[O-]` (stereo unspecified), the ED50 in the series on Mus musculus [18] is over 200 mg/kg; with Mus musculus [19], 100 mg/kg; in the series on Mus musculus [3] it was over 200 mg/kg; in the series with Mus musculus [21] it was 100 mg/kg. The LD50 in [20] stood at 800 mg/kg.

Consider `CCn1c(SC)nnc1-c1ccc(Cl)cc1`, for which the median effective dose (ED50) in the series with Mus musculus [18] was 26.7 mg/kg; in the series on Mus musculus [2] it was over 50 mg/kg; in the series with Mus musculus [22], 100 mg/kg; with Mus musculus [23] it was 50 mg/kg. Besides, in series [4], the 50% lethal dose (LD50) was over 800 mg/kg.

`CSc1nnc(-c2ccccc2)n1C`: the median effective dose (ED50) in the series with Mus musculus [18] is 37.8 mg/kg; in the series with Mus musculus [2] it was over 200 mg/kg; in the series on Mus musculus [24], 200 mg/kg; with Mus musculus [25], 200 mg/kg. In [4], this compound yielded a median lethal dose (LD50) of over 800 mg/kg.
